Experimental data from PubChem BioAssay AID624393 (The Scripps Research Institute Molecular Screening Center, 2012).
Several values for one entry are separate records, joined by “and”; a condition that tells them apart may be missing. Equal values may be shown once.

Target: Induced myeloid leukemia cell differentiation protein Mcl-1 (Homo sapiens) (UniProt Q07820)
Experiment: blockers of MCL1–BIM BH3 interaction – biochemical, fluorescence polarization, assay provider data, probe compound, late-stage follow-up (AID 624393)
Conditions: GST-MCL1 / FITC-Bim BH3 peptide
Outline: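 Test system: GST-MCL1 fusion protein plus fluorescent Bim BH3 peptide; medium: PBS with 0.001% Brij; timing: 20 min at room temperature; technique: fluorescence polarization (mP); read-out: IC50 at 50% level of fitted percent-inhibition curve; control set: DMSO and unlabeled Bim-BH3 peptide wells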

Induced myeloid leukemia cell differentiation protein Mcl-1 (Homo sapiens), sequence (Q07820 whole entry, looked up): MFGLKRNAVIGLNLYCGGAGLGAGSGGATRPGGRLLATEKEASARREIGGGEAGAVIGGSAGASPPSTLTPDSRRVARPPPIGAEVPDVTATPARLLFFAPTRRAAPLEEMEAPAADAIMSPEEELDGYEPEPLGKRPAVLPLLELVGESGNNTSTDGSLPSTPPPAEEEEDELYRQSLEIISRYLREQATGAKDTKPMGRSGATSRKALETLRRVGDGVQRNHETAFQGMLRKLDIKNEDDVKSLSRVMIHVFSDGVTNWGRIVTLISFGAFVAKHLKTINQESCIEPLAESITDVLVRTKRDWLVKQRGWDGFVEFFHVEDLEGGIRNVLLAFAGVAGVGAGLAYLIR

## CCN1CCN(C(c2ccc(C(F)(F)F)cc2)c2ccc3cccnc3c2O)CC1 (stereo unspecified)
  IC50: 250 nM and 310 nM
